Results taken from ChEMBL document CHEMBL3259788, “Influence of the alkylsulfonylamino substituent located at the 6-position of 2,2-dimethylchromans structurally related to cromakalim: from potassium channel openers to calcium entry blockers?” (Eur J Med Chem, 2014).
Activity calls are given as the source filed them. No cut-off for these calls is given here.

system: Thoracic aorta; assay: Ratio of EC50 for myorelaxant activity in endothelium-free rat thoracic aorta presence of 10 uM of KATP channel blocker glibenclamide to EC50 for myorelaxant activity in endothelium-free rat thoracic aorta absence of KATP channel blocker glibenclamide; type: functional
Method in brief: (§1)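 Transverse thoracic aorta rings (3–4 mm), cleaned of fat and connective tissue and equilibrated 60 min, recorded isometrically by force transducer. Contraction induced with 30 or 80 mM KCl. After tension stabilized, drug added cumulatively up to maximal relaxation or 300 µM. Glibenclamide at 1 or 10 µM present throughout where stated. EC50 is the concentration giving 50% inhibition of the KCl plateau, from concentration-response curves. Mean ± SEM (n).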

| SMILES | Ratio EC50 |
| --- | --- |
| CC1(C)Oc2ccc(C#N)cc2C(N2CCCC2=O)C1O (racemic) [CROMAKALIM] | 130 |
| CC1=Nc2ccc(Cl)cc2S(=O)(=O)N1 [DIAZOXIDE] | 8 |

system: Thoracic aorta; assay: Myorelaxant activity in endothelium-free rat thoracic aorta assessed as inhibition of 80 mM of KCl-induced contraction; type: functional, tissue-based; method in brief: as §1

| SMILES | EC50 [µM] |
| --- | --- |
| COc1ccc(CCN(C)CCCC(C#N)(c2ccc(OC)c(OC)c2)C(C)C)cc1OC (centres undefined) [VERAPAMIL] | 0.052 |
| CC1(C)Oc2ccc(C#N)cc2C(N2CCCC2=O)C1O (racemic) [CROMAKALIM] | 138 |
| CC1=Nc2ccc(Cl)cc2S(=O)(=O)N1 [DIAZOXIDE] | > 300 |
| CC1(C)CC(NC(=S)Nc2cccc(Cl)c2)c2cc(NS(C)(=O)=O)ccc2O1 (centres undefined) | 16.8 |

system: not listed separately; assay: Inhibition of glucose-induced insulin secretion in rat pancreatic islets assessed as residual insulin release level at 10 uM preincubated for 30 mins measured after 90 mins radioimmunology analysis; type: functional
Method in brief: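 Batches of 10 rat islets preincubated 30 min at 37 °C in bicarbonate salt medium with 2.8 mM glucose and 0.5% albumin, gassed O2/CO2 (95/5). Then incubated 90 min at 37 °C with 16.7 mM glucose plus drug. Insulin measured by radioimmunoassay against a rat insulin standard and expressed as % of drug-free 16.7 mM glucose control. Mean ± SEM (n).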

| SMILES | Activity [%] |
| --- | --- |
| CC1(C)CC(NC(=S)Nc2ccc(Cl)cc2)c2cc(NS(C)(=O)=O)ccc2O1 (centres undefined) | 63.9 |
| CCS(=O)(=O)Nc1ccc2c(c1)C(NC(=S)Nc1ccc(C#N)cc1)CC(C)(C)O2 (centres undefined) | 57.9 |
| CC1(C)CC(NC(=S)Nc2ccc(C#N)cc2)c2cc(NS(C)(=O)=O)ccc2O1 (centres undefined) | 81.7 |
| CCS(=O)(=O)Nc1ccc2c(c1)C(NC(=O)Nc1cccc(Cl)c1)CC(C)(C)O2 (centres undefined) | 72.1 |
| CCS(=O)(=O)Nc1ccc2c(c1)C(NC(=O)Nc1ccc(C#N)cc1)CC(C)(C)O2 (centres undefined) | 73.6 |
| CC1(C)CC(NC(=O)Nc2ccc(C#N)cc2)c2cc(NS(C)(=O)=O)ccc2O1 (centres undefined) | 81.6 |
| CCS(=O)(=O)Nc1ccc2c(c1)C(NC(=S)Nc1cccc(C#N)c1)CC(C)(C)O2 (centres undefined) | 64.7 |
| CC1(C)CC(NC(=O)Nc2cccc(C#N)c2)c2cc(NS(C)(=O)=O)ccc2O1 (centres undefined) | 84.4 |
| CCS(=O)(=O)Nc1ccc2c(c1)C(NC(=S)Nc1cccc(Cl)c1)CC(C)(C)O2 (centres undefined) | 54.3 |
| CC1(C)Oc2ccc(C#N)cc2C(N2CCCC2=O)C1O (racemic) [CROMAKALIM] | 94.4 |
| CC1=Nc2ccc(Cl)cc2S(=O)(=O)N1 [DIAZOXIDE] | 80.8 |
| CC1(C)CC(NC(=O)Nc2ccc(Cl)cc2)c2cc(NS(C)(=O)=O)ccc2O1 (centres undefined) | 88.5 |
| CC1(C)CC(NC(=S)Nc2cccc(Cl)c2)c2cc(NS(C)(=O)=O)ccc2O1 (centres undefined) | 69.2 |
| CC1(C)CC(NC(=O)Nc2cccc(Cl)c2)c2cc(NS(C)(=O)=O)ccc2O1 (centres undefined) | 94.5 |
| CCS(=O)(=O)Nc1ccc2c(c1)C(NC(=O)Nc1cccc(C#N)c1)CC(C)(C)O2 (centres undefined) | 75.6 |
| CC1(C)CC(NC(=S)Nc2cccc(C#N)c2)c2cc(NS(C)(=O)=O)ccc2O1 (centres undefined) | 91.7 |
| CCS(=O)(=O)Nc1ccc2c(c1)C(NC(=O)Nc1ccc(Cl)cc1)CC(C)(C)O2 (centres undefined) | 78.1 |
| CCS(=O)(=O)Nc1ccc2c(c1)C(NC(=S)Nc1ccc(Cl)cc1)CC(C)(C)O2 (centres undefined) | 49.1 |

system: Thoracic aorta; assay: Inhibition of 80 mM of KCl-induced Ca2+ outflow in endothelium-free rat thoracic aorta assessed 45Ca outflow per min at 30 uM (reference value: 6.06 +/- 0.36%); type: functional; parameters: scale not given: the % may be the effect or the level left

| SMILES | Activity [%] |
| --- | --- |
| CC1(C)CC(NC(=S)Nc2cccc(Cl)c2)c2cc(NS(C)(=O)=O)ccc2O1 (centres undefined) | 3.68 |

system: Thoracic aorta; assay: Myorelaxant activity in endothelium-free rat thoracic aorta assessed as inhibition of 30 mM of KCl-induced contraction; type: functional, tissue-based; method in brief: as §1

| SMILES | EC50 [µM] | inhibition |
| --- | --- | --- |
| COc1ccc(CCN(C)CCCC(C#N)(c2ccc(OC)c(OC)c2)C(C)C)cc1OC (centres undefined) [VERAPAMIL] | 0.031 | Dose-dependent effect |
| CC1(C)CC(NC(=S)Nc2ccc(Cl)cc2)c2cc(NS(C)(=O)=O)ccc2O1 (centres undefined) | 11.6 | – |
| CCS(=O)(=O)Nc1ccc2c(c1)C(NC(=S)Nc1ccc(C#N)cc1)CC(C)(C)O2 (centres undefined) | 12 | – |
| CC1(C)CC(NC(=S)Nc2ccc(C#N)cc2)c2cc(NS(C)(=O)=O)ccc2O1 (centres undefined) | 11.6 | – |
| CCS(=O)(=O)Nc1ccc2c(c1)C(NC(=O)Nc1cccc(Cl)c1)CC(C)(C)O2 (centres undefined) | 17.2 | – |
| CCS(=O)(=O)Nc1ccc2c(c1)C(NC(=O)Nc1ccc(C#N)cc1)CC(C)(C)O2 (centres undefined) | 11.8 | – |
| CC1(C)CC(NC(=O)Nc2ccc(C#N)cc2)c2cc(NS(C)(=O)=O)ccc2O1 (centres undefined) | 19.8 | – |
| CCS(=O)(=O)Nc1ccc2c(c1)C(NC(=S)Nc1cccc(C#N)c1)CC(C)(C)O2 (centres undefined) | 12.1 | – |
| CC1(C)CC(NC(=O)Nc2cccc(C#N)c2)c2cc(NS(C)(=O)=O)ccc2O1 (centres undefined) | 9.3 | – |
| CCS(=O)(=O)Nc1ccc2c(c1)C(NC(=S)Nc1cccc(Cl)c1)CC(C)(C)O2 (centres undefined) | 9.8 | – |
| CC1(C)Oc2ccc(C#N)cc2C(N2CCCC2=O)C1O (racemic) [CROMAKALIM] | 0.13 | – |
| CC1=Nc2ccc(Cl)cc2S(=O)(=O)N1 [DIAZOXIDE] | 26.1 | – |
| CC1(C)CC(NC(=O)Nc2ccc(Cl)cc2)c2cc(NS(C)(=O)=O)ccc2O1 (centres undefined) | > 30 | – |
| CC1(C)CC(NC(=S)Nc2cccc(Cl)c2)c2cc(NS(C)(=O)=O)ccc2O1 (centres undefined) | 9.8 | Dose-dependent effect |
| CC1(C)CC(NC(=O)Nc2cccc(Cl)c2)c2cc(NS(C)(=O)=O)ccc2O1 (centres undefined) | 15.2 | – |
| CCS(=O)(=O)Nc1ccc2c(c1)C(NC(=O)Nc1cccc(C#N)c1)CC(C)(C)O2 (centres undefined) | 9.5 | – |
| CC1(C)CC(NC(=S)Nc2cccc(C#N)c2)c2cc(NS(C)(=O)=O)ccc2O1 (centres undefined) | 9.8 | – |
| CCS(=O)(=O)Nc1ccc2c(c1)C(NC(=O)Nc1ccc(Cl)cc1)CC(C)(C)O2 (centres undefined) | > 10 | – |
| CCS(=O)(=O)Nc1ccc2c(c1)C(NC(=S)Nc1ccc(Cl)cc1)CC(C)(C)O2 (centres undefined) | 5.1 | – |

system: Thoracic aorta; assay: Effect on 86Rb fractional flow rate in endothelium-free rat thoracic aorta at 25 to 100 uM; type: functional, tissue-based
Method in brief: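 Prelabelled 86Rb (42K substitute) efflux: pairs of 2 mm aortic rings preincubated 30 min at 37 °C in bicarbonate salt solution gassed O2/CO2 (95/5), loaded 60 min with 86Rb, washed, then perifused at 1.0 mL/min with 30 mM K+ medium throughout. Effluent collected per min from 31st to 90th min. Fractional outflow rate (% of instantaneous ring content per min) from scintillation counts.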

| SMILES | Activity |
| --- | --- |
| CC1(C)CC(NC(=S)Nc2cccc(Cl)c2)c2cc(NS(C)(=O)=O)ccc2O1 (centres undefined) | inactive |

system: Thoracic aorta; assay: Myorelaxant activity in endothelium-free rat thoracic aorta assessed as inhibition of 30 mM of KCl-induced contraction in presence of 10 uM of KATP channel blocker glibenclamide; type: functional, tissue-based; method in brief: as §1

| SMILES | EC50 [µM] | inhibition |
| --- | --- | --- |
| COc1ccc(CCN(C)CCCC(C#N)(c2ccc(OC)c(OC)c2)C(C)C)cc1OC (centres undefined) [VERAPAMIL] | 0.035 | – |
| CC1(C)Oc2ccc(C#N)cc2C(N2CCCC2=O)C1O (racemic) [CROMAKALIM] | 28.8 | Dose-dependent effect |
| CC1=Nc2ccc(Cl)cc2S(=O)(=O)N1 [DIAZOXIDE] | – | Dose-dependent effect |
| CC1(C)CC(NC(=S)Nc2cccc(Cl)c2)c2cc(NS(C)(=O)=O)ccc2O1 (centres undefined) | 15.7 | – |

system: Thoracic aorta; assay: Myorelaxant activity in endothelium-free rat thoracic aorta assessed as inhibition of 30 mM of KCl-induced contraction in presence of 1 uM of KATP channel blocker glibenclamide; type: functional, tissue-based; method in brief: as §1

| SMILES | EC50 [µM] | inhibition |
| --- | --- | --- |
| COc1ccc(CCN(C)CCCC(C#N)(c2ccc(OC)c(OC)c2)C(C)C)cc1OC (centres undefined) [VERAPAMIL] | 0.038 | – |
| CC1(C)Oc2ccc(C#N)cc2C(N2CCCC2=O)C1O (racemic) [CROMAKALIM] | 2.5 | Dose-dependent effect |
| CC1=Nc2ccc(Cl)cc2S(=O)(=O)N1 [DIAZOXIDE] | – | Dose-dependent effect |
| CC1(C)CC(NC(=S)Nc2cccc(Cl)c2)c2cc(NS(C)(=O)=O)ccc2O1 (centres undefined) | 16.6 | – |

system: Thoracic aorta; assay: Ratio of EC50 for myorelaxant activity in endothelium-free rat thoracic aorta presence of 1 uM of KATP channel blocker glibenclamide to EC50 for myorelaxant activity in endothelium-free rat thoracic aorta absence of KATP channel blocker glibenclamide; type: functional; method in brief: as §1

| SMILES | Ratio EC50 |
| --- | --- |
| CC1(C)Oc2ccc(C#N)cc2C(N2CCCC2=O)C1O (racemic) [CROMAKALIM] | 10 |
| CC1=Nc2ccc(Cl)cc2S(=O)(=O)N1 [DIAZOXIDE] | 4.4 |
